# A selection: hits, their analogues and other compounds. The true share with any hit is near 2.1%.
# CCR6 antagonist – antagonists of human CCR6 receptor. P51684. CHO-K1 CCR6 PathHunter beta-arrestin, luminescence, CCL20-stimulated. inhibition, % at 20 µM. 340,000 compounds, 0.49% hits. AID 493098;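 active means compounds whose inhibition of the agonist-driven luminescence signal at 20 µM reaches about 50%, limit read from the data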;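 further: cells stimulated with CCL20 at 14 nM final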
# Target sequence (P51684 whole entry, looked up): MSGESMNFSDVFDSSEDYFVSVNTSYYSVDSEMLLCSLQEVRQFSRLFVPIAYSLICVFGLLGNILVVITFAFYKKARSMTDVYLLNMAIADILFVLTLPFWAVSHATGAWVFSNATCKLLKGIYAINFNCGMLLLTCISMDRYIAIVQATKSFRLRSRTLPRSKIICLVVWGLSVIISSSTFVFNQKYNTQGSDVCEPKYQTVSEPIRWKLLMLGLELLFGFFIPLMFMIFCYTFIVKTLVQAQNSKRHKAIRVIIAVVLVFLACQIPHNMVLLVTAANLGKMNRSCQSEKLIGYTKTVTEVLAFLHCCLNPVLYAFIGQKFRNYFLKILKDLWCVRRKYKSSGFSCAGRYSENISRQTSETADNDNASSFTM
# EBI2 antag – antagonists of human EBI2 receptor | P32249 | EBI2 beta-arrestin recruitment, luminescence, 7a,25-OHC stimulated | inhibition, % at 5 µM | 360,000 compounds, 0.81% hits; in the data active means inhibition above about 38%;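 further: enzyme fragment complementation signal reports receptor beta-arrestin coupling in cells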
# APJ antagonist – APJ receptor antagonism. P35414. CHO-K1 APJ beta-arrestin complementation, luminescence. inhibition, % at 20 µM. 330,000 compounds, 0.32% hits. AID 2521;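 active means inhibition above about 40% at 20 µM, limit read from the data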;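 further: cells challenged with 10 nM apelin-13 agonist together with compound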
# m5-HT2A agonist – activates the mouse 5-HT2A serotonin receptor; 360,000 compounds, 0.66% hits; P35363; activation, % at 7.6 µM; CHO-K1 mHTR2A beta-arrestin complementation, luminescence; percent of 30 µM serotonin response;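 active means activation above a run cutoff, the mean activation of all tested compounds plus 3 SD, cut at about 14% in these data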
# CXCR6 inh – blocks human CXCR6 beta-arrestin recruitment; O00574; CHO-K1 PathHunter CXCR6 beta-arrestin, luminescence; inhibition, % at 20 µM; 360,000 compounds, 0.36% hits; AID 602244; in the data active means inhibition above about 34%, passing the limit was not always enough;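 further: antagonist mode with CXCL16 agonist at 10 nM final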
# APJ agonist – agonists of human APJ apelin receptor; 330,000 compounds, 0.11% hits; AID 2520; CHO-K1 APJ PathHunter beta-arrestin, luminescence; 0% DMSO wells, 100% apelin; activation, % at 20 µM;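 active means activation more than six SD over the plate average, tested at 20 µM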
#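 Assay system: CHO-K1 APJ beta-arrestin complementation cell line / Compound: single test compound dose, 20 µM final, 1% DMSO / Times: overnight seeding, 90 min compound at 25 °C, 1 h detection / Technique: beta-gal luminescence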
# Hits are given with their value; . = inactive; / = not tested or not shown.
SMILES,CCR6 antagonist,EBI2 antag,APJ antagonist,m5-HT2A agonist,CXCR6 inh,APJ agonist
CC(CCc1ccc(O)cc1)NCc1ccc(Br)cc1 (centres undefined),.,.,.,.,.,.
CC(C)C(=O)N(c1cc2sc(=O)oc2c2ccccc12)S(=O)(=O)c1cccs1,.,48.7,.,.,.,.
COc1cc(OC)cc(-c2nc3ccccc3c(=O)n2OC(=O)c2ccc(C)c(C)c2)c1,.,.,.,.,.,11.1
COc1cc(NC(=O)c2ccc(F)cc2)c(OC)cc1Cl,.,.,.,.,.,.
CC(C)n1nnnc1C1c2ccccc2C(=O)N1CCCn1ccnc1 (centres undefined),/,.,/,.,.,/
O=C(CN1CCc2ccccc2C1)Nc1ccc(OC(F)(F)F)cc1,.,.,.,.,.,.
Cc1ccc(NC(=O)C2(C)CCN2C(=O)CCC2CCCC2)cc1C (centres undefined),/,.,/,.,.,/
O=[N+]([O-])c1cc([N+](=O)[O-])c2cc3ccccc3nc2c1,.,70,.,.,41,.
FC(F)(F)c1cc(CO[C@@H]2CCCN[C@@H]2c2ccccc2)cc(C(F)(F)F)c1,.,.,.,.,.,.
CCN(CC)S(=O)(=O)c1ccc(N=Nc2cc(C)cc(Br)c2O)cc1,57.8,.,.,.,41.7,.
S=C(NC1CCCCC1)N1CCN(Cc2ccccc2)CC1,.,.,.,.,.,.
CCN1C/C(=C/c2cccc([N+](=O)[O-])c2)C(=O)/C(=C/c2cccc([N+](=O)[O-])c2)C1,61.7,.,/,.,.,/
COCCN=c1scc(-c2ccc3c(c2)NC(=O)CO3)n1/N=C(\C)c1ccc(O)cc1,/,.,.,.,56,.
COc1ccc(/C=C2\SC(=N)N(c3nccs3)C2=O)cc1OC,59,.,.,.,.,.
COc1ccc(-c2sc3ccc(OC)cc3c2-c2ccc(OCCN3CCOCC3)cc2)cc1,.,52,/,.,.,/
N#C/C(=C\c1ccc(-c2ccc(F)cc2)o1)C(=O)Nc1nc(-c2cccs2)cs1,54.6,.,.,.,.,.
O=C(CSCc1ccc(Cl)cc1)Nc1ccc(-c2nnc(-c3ccccc3)o2)cc1,.,.,45.1,.,.,.
Cc1cccc(NC(=S)NNC(=O)c2cccc([N+](=O)[O-])c2)c1,.,.,.,.,.,.
O=C(CC1C(=O)NCCN1Cc1ccccc1C(F)(F)F)NCCN1CCOCC1 (centres undefined),.,.,.,.,.,.
COc1cc(/C=C/C(=O)OC(C)C(=O)Nc2c(C)n(C)n(-c3ccccc3)c2=O)ccc1OCC#N (centres undefined),.,.,.,.,.,.
Cn1cccc1Cc1nnc(SCC(=O)N2CCCC2)n1CCc1ccccc1,.,.,.,.,.,.
Cc1ccc(CNc2oc(COc3ccccc3Cl)nc2C#N)cc1,.,47.1,.,.,.,.
COc1ccc(N/C=C(\C#N)S(=O)(=O)c2ccc(OC)cc2)cc1,.,.,.,.,.,.
Cc1cccc(C)c1NC(=O)Cn1c(=O)c(N2CCCCC2)c(N)n(C)c1=O,.,.,.,.,.,.
CCCCCCn1cc(C(=O)O)c(=O)c2cc(F)c(N3CCN(C)CC3)cc21,.,.,.,16,.,.
SMILES,CCR6 antagonist,EBI2 antag,APJ antagonist,m5-HT2A agonist,CXCR6 inh,APJ agonist
S=C(NCc1ccc(Cl)cc1)Nc1ccncc1,.,.,.,.,.,.
Oc1ccc(Cl)cc1CNc1ccc(Br)cn1,.,41.3,.,.,.,.
N#CCCN1CCCc2cc(N=Nc3ccc(C(F)(F)F)cc3)ccc21,.,55.9,.,.,.,.
CCN(CC)c1ccc(/C=C2\CCC(/C=C(\C#N)C(=O)Nc3ccccc3F)=C2N2CCOCC2)cc1,91.2,.,/,.,.,/
CSc1ccc(C2=C/C(=C3/SC(=S)NC3=O)c3ccccc3O2)cc1,75.8,.,/,.,45.1,/
Cc1ccc(C)c(NC(=O)COC(=O)CCNC(=O)c2ccco2)c1,.,.,.,.,.,.
N=c1c(C(=O)NCc2ccc(F)cc2)cc2c(=O)n3ccccc3nc2n1Cc1ccco1,.,.,49.0,.,.,.
Cc1ccccc1CC(=O)N1CCN(S(=O)(=O)c2ccc(Cl)s2)CC1,.,.,.,.,.,.
Cc1cc(C)c(S(=O)(=O)NC(C)C)c(C)c1-n1cnnn1,.,.,.,.,.,.
COCCN(CCOC)C(=O)C1CCN(c2ccc(S(=O)(=O)N3CCOCC3)cc2[N+](=O)[O-])CC1,.,.,.,.,.,.
CCN1CCN(C(=O)/C=C/c2ccc(C)o2)CC1,.,.,.,.,.,.
Cc1ccc2nc(SCC(=O)Nc3cccc(F)c3)nc(=O)n2c1,.,.,.,.,.,.
Oc1ccc(/C=N/Nc2cc(N3CCCC3)nc(N3CCCC3)n2)cc1,.,55.4,.,.,.,.
O=C(NCCc1ccc(C(F)(F)F)cc1)c1ccc(Cl)nc1,.,.,.,.,.,.
COc1ccc(N=C2S/C(=C\c3ccc(Cl)c([N+](=O)[O-])c3)C(=O)N2CCN(C)C)cc1,.,62,.,.,.,.
CC1=C(C(=O)N2CCCCCC2)CC(CC(=O)NC(c2ccccc2)c2ccccc2)C(=O)N1Cc1ccccc1 (centres undefined),/,.,/,.,.,/
COc1ccccc1N1CCN(S(=O)(=O)CCNC(=O)CCCc2ccccc2)CC1,.,.,.,.,.,.
Cc1[nH]n(-c2ccccc2)c(=O)c1C(C[N+](=O)[O-])c1ccc(Br)cc1 (centres undefined),.,.,.,.,45,.
CCc1nc2ccc(C(=O)N3CCN(S(=O)(=O)CC)CC3)cn2c1N(C)CCC(C)C,/,.,/,.,.,/
Cc1ccc(C(CCN(Cc2ccccc2)C(=O)c2ccco2)c2ccco2)cc1 (centres undefined),51.9,.,.,.,.,.
CCOC(=O)C1=CCN(S(=O)(=O)c2ccc(Br)cc2)C1c1ccc(C)cc1 (centres undefined),/,.,/,.,.,/
O=C(Nc1ccc(Cl)cc1)Nc1nnc(SCc2ccc(Cl)cc2)s1,.,.,.,.,.,.
CCOC(=O)c1nc2sc3c(c2c(=O)n1C(C)C(=O)OCC)CCCC3 (centres undefined),.,.,.,.,.,.
CC1(C)CC2(C)OC2C2(C1)N=NC(=Nc1ccccc1)O2 (centres undefined),/,.,/,.,.,/
CCOc1ccccc1N(CC(=O)Nc1ccccc1C(=O)N1CCOCC1)S(C)(=O)=O,.,.,.,.,.,.
COc1ccc2sc(-c3ccccc3OC)c(-c3ccc(OCCN(C)C)cc3)c2c1,52,.,/,.,.,/
O=[N+]([O-])c1ccc(Nc2ccccc2)c2nonc12,51,.,52,.,.,.
Cc1cc(C)c(C#N)c(SCC(O)CS(=O)(=O)Cc2ccccc2)n1 (centres undefined),.,.,.,.,.,.
O=[N+]([O-])c1c(NCCCO)cc(SCc2ccco2)c2nonc12,63,.,.,.,.,.

# Assay outcomes as filed in PubChem BioAssay.
